ChEMBL document CHEMBL4261642, “Design, synthesis, and ex vivo evaluation of a selective inhibitor for retinaldehyde dehydrogenase enzymes” (Bioorg Med Chem, 2018)
Activity calls are given as the source filed them. The calls are words filed in the database; no cut-off is given here.

Key:
Retinal dehydrogenase 2 [1] = target: T1, Retinal dehydrogenase 2 (Gallus gallus, UniProt O93344); test: Inhibition of N-terminal His6-tagged recombinant chick RALDH2 expressed in Escherichia coli BL21(DE3) cells using RAL as substrate measured after 30 mins in presence of NADH by Morrison's plot analysis
T1 sequence (O93344 whole entry): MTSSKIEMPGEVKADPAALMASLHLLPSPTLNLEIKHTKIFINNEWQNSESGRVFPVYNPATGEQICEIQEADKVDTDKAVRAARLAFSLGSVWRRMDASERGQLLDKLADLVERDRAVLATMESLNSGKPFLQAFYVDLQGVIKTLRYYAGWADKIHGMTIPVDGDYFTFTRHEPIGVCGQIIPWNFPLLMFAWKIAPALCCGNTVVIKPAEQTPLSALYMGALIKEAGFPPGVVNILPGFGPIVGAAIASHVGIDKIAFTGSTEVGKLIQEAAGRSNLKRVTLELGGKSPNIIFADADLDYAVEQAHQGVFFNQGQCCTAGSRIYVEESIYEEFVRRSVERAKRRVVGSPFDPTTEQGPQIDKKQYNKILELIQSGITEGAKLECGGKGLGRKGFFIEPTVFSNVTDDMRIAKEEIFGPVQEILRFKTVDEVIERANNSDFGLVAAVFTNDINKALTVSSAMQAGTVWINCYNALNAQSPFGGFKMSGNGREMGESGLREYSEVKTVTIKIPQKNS
Procedure, shortened: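 Ki obtained by fitting the Morrison tight-binding equation to the 20-min pre-incubation retinaldehyde/NADH fluorescence inhibition data. Inputs were enzyme concentration (RALDH1 0.358, RALDH2 0.091, RALDH3 0.355, hRALDH2 0.176 μM), substrate concentration and Km. Triplicates from 3–5 independent experiments.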

[2] = target: T2, Aldehyde dehydrogenase 1A1 (Gallus gallus, UniProt P27463); test: Inhibition of N-terminal His6-tagged recombinant chick RALDH1 expressed in Escherichia coli BL21(DE3) cells using RAL as substrate preincubated for 20 mins followed by substrate addition and measured after 30 mins in presence of NADH by fluorescence assay
T2 sequence (P27463 whole entry): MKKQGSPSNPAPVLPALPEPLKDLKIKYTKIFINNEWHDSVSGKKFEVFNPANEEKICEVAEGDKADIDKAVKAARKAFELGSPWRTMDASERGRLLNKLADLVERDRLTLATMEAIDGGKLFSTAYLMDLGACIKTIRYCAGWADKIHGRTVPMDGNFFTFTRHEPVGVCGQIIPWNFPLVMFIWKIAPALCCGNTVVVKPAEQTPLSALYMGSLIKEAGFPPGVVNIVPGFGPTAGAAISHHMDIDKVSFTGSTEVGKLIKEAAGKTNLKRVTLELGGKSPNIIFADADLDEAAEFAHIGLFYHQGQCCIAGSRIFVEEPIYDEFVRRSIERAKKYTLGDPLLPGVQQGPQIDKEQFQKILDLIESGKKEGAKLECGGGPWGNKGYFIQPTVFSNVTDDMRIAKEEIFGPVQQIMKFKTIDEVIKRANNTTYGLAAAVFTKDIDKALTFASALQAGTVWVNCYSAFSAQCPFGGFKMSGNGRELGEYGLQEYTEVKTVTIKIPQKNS
Procedure, shortened: (§1)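 Purified His-tagged recombinant enzyme in dialysis buffer with 2 mM DTT. Amounts were chick RALDH1 2 μg (0.358 μM), chick RALDH2 0.5 μg (0.091 μM), chick RALDH3 2 μg (0.355 μM) and human RALDH2 1 μg (0.176 μM). Enzyme pre-incubated 20 min at 37°C with 0–10 μM inhibitor in DMSO. Reaction started with final 4 mM NAD+ in pyrophosphate pH 8.2 buffer plus 250 μM retinaldehyde, 30 min at 37°C. NADH read fluorimetrically (Ex/Em 540/590) against a standard curve. Triplicates, 3–5 experiments.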

Gallus gallus = species on record: Gallus gallus; test: Inhibition of N-terminal His6-tagged recombinant chick RALDH3 expressed in Escherichia coli BL21(DE3) cells at 500 nM using RAL as substrate assessed as Km preincubated for 20 mins followed by substrate addition and measured after 30 mins in presence of NADH by fluorescence assay (reference value: 84.45 +/- 30.99 microM)
[3] = target: T3, Retinal dehydrogenase 2 (Gallus gallus) (UniProt O93344); test: Inhibition of N-terminal His6-tagged recombinant chick RALDH2 expressed in Escherichia coli BL21(DE3) cells up to 500 nM using RAL as substrate assessed as inactivation rate constant preincubated up to 40 mins followed by substrate addition and measured after 30 mins in presence of NADH by fluorescence assay
T3 sequence (whole entry): T1 sequence (O93344 whole entry)
Procedure, shortened: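 Chick RALDH2 pre-incubated 10, 20 and 40 min with 0–500 nM inhibitor, then assayed with retinaldehyde/NAD+ by fluorimetric NADH. kobs taken from linear regression of log % activity remaining versus pre-incubation time. KI and kinact obtained by nonlinear regression of kobs versus inhibitor concentration.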

[4] = target: T3, Retinal dehydrogenase 2 (Gallus gallus); test: Inhibition of RALDH2 in living intact choroid isolated from 4 day recovering chick eyes assessed as inhibition of ATRA synthesis at 1 uM after 24 hrs in presence of […]
Retinal dehydrogenase 2 [5] = target: T4, Retinal dehydrogenase 2 (Homo sapiens, UniProt O94788); test: Inhibition of N-terminal His6-tagged recombinant human RALDH2 using RAL as substrate preincubated for 20 mins followed by substrate addition and measured after 30 mins in presence of NADH by fluorescence assay; procedure, shortened: as §1
T4 sequence (O94788 whole entry): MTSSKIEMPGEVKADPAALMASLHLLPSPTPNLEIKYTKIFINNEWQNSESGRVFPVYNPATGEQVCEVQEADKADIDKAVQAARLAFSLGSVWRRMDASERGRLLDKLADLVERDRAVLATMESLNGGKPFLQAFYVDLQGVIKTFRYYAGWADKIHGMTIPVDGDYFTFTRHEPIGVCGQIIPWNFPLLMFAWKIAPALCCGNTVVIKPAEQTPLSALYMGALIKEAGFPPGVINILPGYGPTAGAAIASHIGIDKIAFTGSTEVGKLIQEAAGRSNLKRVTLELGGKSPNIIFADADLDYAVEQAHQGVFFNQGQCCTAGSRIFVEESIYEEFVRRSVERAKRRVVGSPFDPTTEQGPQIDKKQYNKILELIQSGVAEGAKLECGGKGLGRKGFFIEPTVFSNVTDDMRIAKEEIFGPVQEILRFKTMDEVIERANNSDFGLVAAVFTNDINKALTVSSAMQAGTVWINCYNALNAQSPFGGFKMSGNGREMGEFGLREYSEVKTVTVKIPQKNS

[6] = target: T3, Retinal dehydrogenase 2 (Gallus gallus); test: Inhibition of RALDH2 in living intact choroid isolated from normal chick eyes assessed as inhibition of ATRA synthesis after 24 hrs in presence of retinaldehyde and NAD+
HEK293 = test: Cytotoxicity against doxycycline-inducible chicken RALDH2 expressing HEK293 cells by measuring ATP production after 24 hrs by CelTiter-Glo assay; type: cell-based; settings: Homo sapiens, HEK293, 24 h
Procedure, shortened: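 (Dox)RALDH2-eGFP HEK293 cells seeded at 10,000/well in DMEM + 10% FBS for 24 h, then switched to DMEM with 0.1% FBS containing 0–50 μM compound in DMSO (<0.5%) for 24 h at 37°C, 5% CO2. ATP read by luminescence and expressed as % of vehicle (0.5% DMSO) control. Two experiments, n = 5 per concentration.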

Ki (Retinal dehydrogenase 2 [1]): 0.0051 µM
IC50 [2]: 0.435 µM
Kinact [3]: 0.0159 min⁻¹
inhibition [4]: 42%
IC50 (Retinal dehydrogenase 2 [5]): 0.191 µM
inhibition [6]: inactive
Structure (SMILES): CC1=C(/C=C/C(C)=C/C=C/C(C)=C/C(=O)C(Cl)Cl)C(C)(C)CCC1
Km (Gallus gallus): 26.9 µM
IC50 (HEK293): 3.09 µM
